Measured values from PMC9097774 (International Journal of Oncology, 2022).

Legend:
[1] = system: GLUT2 expression in HepG2 and Huh7 cells; assay: Western blotting of GLUT2; type: cell-based, human; conditions: Fig. S1
HepG2 cells = assay: Glycolytic activity; type: cell-based, human; conditions: cell culture supernatant; Fig. S1
Outline: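 Glucose remaining and lactate released into the cell culture supernatant were measured with a blood gas analyser.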

[2] = system: p53 phosphorylation in HepG2 and Huh7 cells; assay: Western blotting of p53 and phosphorylated p53; type: cell-based, human; conditions: 24 h; BB 0.6 and 1.2 µM; Vs 4.0 µM
Outline: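 HepG2 and Huh7 cells were treated 24 h in RPMI with test compound (0.6 or 1.2 µM) or reference HDAC inhibitor (4.0 µM). Whole-cell extracts were made in SDS/deoxycholate/NP-40 buffer with protease inhibitors. Samples of 30 µg protein were run on 7.5% or 12% SDS-PAGE and blotted to PVDF. Blots were milk-blocked, given primary antibody overnight at 4°C, then HRP secondary (1:10,000) for 1 h. Tubulin served as loading control.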

HDAC1 = HDAC1 (Homo sapiens, UniProt Q13547); assay: Cell free fluorogenic HDAC assay; type: biochemical; conditions: IC50 and two-fold IC50 concentrations; control set to 100%
HDAC1, sequence (Q13547 whole entry): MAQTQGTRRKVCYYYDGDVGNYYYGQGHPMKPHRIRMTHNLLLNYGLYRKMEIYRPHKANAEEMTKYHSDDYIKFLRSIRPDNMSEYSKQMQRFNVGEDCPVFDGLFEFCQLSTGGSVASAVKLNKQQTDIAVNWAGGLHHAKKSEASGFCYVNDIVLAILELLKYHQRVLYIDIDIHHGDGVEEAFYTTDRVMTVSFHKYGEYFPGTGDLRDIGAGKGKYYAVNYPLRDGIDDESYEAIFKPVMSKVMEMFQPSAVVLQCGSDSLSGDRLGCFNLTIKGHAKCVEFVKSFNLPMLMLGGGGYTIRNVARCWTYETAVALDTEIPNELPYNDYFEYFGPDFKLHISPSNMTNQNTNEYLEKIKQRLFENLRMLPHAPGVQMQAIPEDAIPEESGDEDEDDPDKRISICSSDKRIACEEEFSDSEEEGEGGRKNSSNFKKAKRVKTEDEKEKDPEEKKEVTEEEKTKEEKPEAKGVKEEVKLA

[3] = cited from earlier work

| Structure (SMILES) | Protein expression levels of GLUT2 [1] | glycolytic activity (glucose consumption, lactate production) (HepG2 cells) | phosphorylation of p53 [2] | effect on activity of HDAC1 (HDAC1) | therapeutic concentration [3] |
| --- | --- | --- | --- | --- | --- |
| O=C(CCCCCCC(=O)Nc1ccccc1)NO [vorinostat] | markedly reduced the expression of GLUT2 | no such reduction in glycolytic activity could be observed | no increase in p53 phosphorylation | potent inhibitory effects | – |
| CNC(=O)c1cc(Oc2ccc(NC(=O)Nc3ccc(Cl)c(C(F)(F)F)c3)cc2)ccn1 [sorafenib] | – | – | – | – | ~ 8 µM |
